In ChEMBL document CHEMBL3244283, “Synthesis and biological activity of potential antimetabolites” (1977) one finds Activity, ED50 and inhibition data, which are given here for five molecules.

≈ marks a conversion by molar mass, not a printed value. Calls of active or inactive are those of the source. The rule behind the calls is not given here.

For one test, the system named is L1210. The test is described as follows: Antitumor activity against mouse L1210 cells allografted in BDF1 mouse. The class given is functional, cell-based. In a few lines: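 Run through the NCI routine preliminary in vivo screen (2LE system). L1210 lymphoid leukemia was carried in BDF1 host mice.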
A short description of test [1]: Cytotoxicity against human NCI-[…] cells assessed as growth inhibition. The class given is functional. In a few lines: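 Run through the NCI routine preliminary in vitro cell-culture screen (9KB system) on human epidermoid carcinoma of the nasopharynx. ED50 is the concentration giving 50% growth inhibition relative to untreated controls.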
The test system of test [2] is Escherichia coli. The test is described as follows: Irreversible inhibition of Escherichia coli aspartate transcarbamylase in presence of aspartate.
The test system of test [3] is Escherichia coli. Nature of the test: Inhibition of Escherichia coli aspartate transcarbamylase assessed as interaction between aspartate and carbamyl phosphate at 66 mM relative to control. The method, boiled down:
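E. coli aspartate transcarbamylase (0.1 per ml) catalysed the reaction of 5 mM aspartate with 4 mM carbamyl phosphate. Test agent was present at 66 mM, and phosphate at the same concentration served as a comparison. Enzyme activity was read colorimetrically. Inhibition is expressed as a percentage relative to the uninhibited reaction.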

Test [4] deals with Escherichia coli. Nature of the test: Irreversible inhibition of Escherichia coli aspartate transcarbamylase in absence of aspartate.

Regarding `NC(Cc1ccccc1)C(=O)CCl` (stereo not drawn), the outcome with L1210 was inactive. Further, in test [1], the ED50 came to 4 µg/mL (≈ 20.2 µM).
For `NC(Cc1ccc(O)cc1)C(=O)CCl` (stereo not drawn), in the test on L1210, the result was inactive. Also, the ED50 in test [1] amounted to 2.1 µg/mL (≈ 9.83 µM).
For `CC(C)CC(N)C(=O)CCl` (stereo not drawn) the same measures were “inactive” and 7.6 µg/mL (≈ 46.4 µM).
On to `NCCCCC(N)C(=O)CCl` (stereo not drawn), for which the outcome in the test on L1210 was inactive. In addition, in test [1], the ED50 worked out at 2.7 µg/mL (≈ 15.1 µM).
On to `O=C(CCl)NP(=O)([O-])[O-].[Li+].[Li+]`, for which the inhibition result in the test with Escherichia coli [2] and in the test on Escherichia coli [4] was “inactive” in each case. For the same molecule, the outcome with L1210 was inactive. Also, the inhibition (usually the change of the read-out against control, counted positive when it falls) in the test with Escherichia coli [3] was determined as 60%. Besides, in test [1], the ED50 was determined as 2.5 µg/mL.
